“Also recorded” adds a separate entry of the source. Read-outs that look alike come from different tables or passages of the source.
Key:
[1] = test system: T. foetus D1 trophozoites; assay: Murine model of vaginal trichomonad infection; format: in vivo, BALB/c mice
Method in brief: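 Freshly weaned (21–24 days) female BALB/c mice were infected intravaginally with 10^6 mid-log T. foetus D1 trophozoites in 5 µL growth medium. One day later they received five doses over three days (1 on day 1, 2 on each of days 2 and 3). Doses were either oral gavage of 25 mg/kg per dose as a suspension in 1% hypromellose, 50 µL, or intravaginal 50 µg in 5 µL; controls received solvent. Live trophozoites in 30 µL PBS vaginal washes were counted in a chamber on day 4.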

T. vaginalis [2] = assay: Fluorescence microscopy; format: cell-based, Trichomonas vaginalis; conditions: 2×EC50
Method in brief: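 Samples from the growth-curve cultures, taken at 8-h intervals, were centrifuged twice at 2600 × g for 10 min at 4 °C, with a PBS pH 7.4 wash in between. Cells were air-dried 30 min on poly-L-lysine slides, fixed 15 min in 4% paraformaldehyde/PBS, washed, and mounted in antifade medium with DAPI. Nuclear volumes were measured from Z-stacks. Cultures were passaged at 24 h to 1.32×10^5 cells/mL.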

[3] = mouse models of Chagas' disease; cited from earlier work
[4] = test system: Human Embryonic Kidney (HEK) cells; assay: Toxicity against Human Embryonic Kidney; format: cell-based; conditions: for S.I. (Selectivity Index): HEK versus T. vaginalis
T. foetus strain D1 = assay: In vitro activity against T. foetus; format: cell-based, Tritrichomonas foetus
[5] = test system: T. vaginalis strain F1623; assay: In vitro activity against T. vaginalis F1623; format: cell-based, Trichomonas vaginalis; conditions: T. vaginalis strain F1623, same assay as T. foetus
[6] = test system: T. vaginalis trophozoites of the metronidazole-sensitive strain G3; assay: Resorufin-based drug sensitivity assay; format: cell-based, Trichomonas vaginalis; conditions: for EC50: Trichomonas vaginalis
T. vaginalis [7] = conditions: cited from earlier work
[8] = test system: T. vaginalis trophozoites; assay: Growth curve assay; format: cell-based, Trichomonas vaginalis; conditions: 2×EC50, continuous exposure 56 h, passage after 24 h
[9] = read-out: EC50 HEK, HEK cells, average of at least 3 independent determinations and SD
[10] = Homo sapiens, HEK293, read-out: EC50 HEK
[11] = read-out: EC50 T. vaginalis, resorufin assay, 24 h + 2 h, 2% O2/98% N2, average of at least 3 independent determinations and SD

## Nc1ncnc2c1c(-c1ccc(Cl)cc1)cn2[C@@H]1O[C@H](CO)[C@@H](O)[C@H]1O [TH1012]
[1]; oral 5×25 mg/kg or topical 1%, 25 mg/kg
  adverse effects during the treatment period: No adverse effects were observed; also recorded: without any apparent ill effects
[1]; topical intravaginal, 1% (50 μg per dose), five doses over three days
  effect on infection (live trophozoites in vaginal washes on day 4): almost complete eradication of the infection; also recorded: almost completely eradicated the T. foetus infection; also recorded: strongly inhibited T. foetus infection in mice
T. vaginalis [2]; 24 h continuous incubation
  cell morphology / nuclei (DAPI): displayed multiple nuclei at 24 h
[3]
  ill effects on the animals: without any apparent ill effects
[4]; [9]
  EC50: > 200 µM
T. foetus strain D1
  EC50: 13.9 µM
[5]
  EC50: 0.18 µM
[6]
  in vitro anti-T. vaginalis activity (EC50) described in words: double-digit nanomolar

## COc1ccc(-c2cn([C@@H]3O[C@H](CO)C[C@H]3O)c3ncnc(N)c23)cc1 [FH8494]
[4]; [9]
  EC50: > 200 µM

## Nc1ncnc2c1c(-c1ccc(F)cc1)cn2[C@@H]1O[C@H](CO)[C@@H](O)[C@H]1O [MS1001]
[4]; [9]
  EC50: > 200 µM

## Nc1ncnc2c1c(-c1cccc(Cl)c1)cn2[C@@H]1O[C@H](CO)[C@@H](O)[C@H]1O [FH8459]
[4]; [9]
  EC50: > 200 µM

## Nc1ncnc2c1c(C1CCCCC1)cn2C1OC(CO)CC1O (stereo not drawn) [FH10669]
[6]
  in vitro anti-T. vaginalis activity (EC50) described in words: very weak activity

## COc1cc(-c2cn([C@@H]3O[C@H](CO)C[C@H]3O)c3ncnc(N)c23)ccc1Cl [FH10649]
[4]; [9]
  EC50: 178 ± 6 µM

## Nc1ncnc2c1c(-c1ccc(Cl)cc1Cl)cn2[C@@H]1O[C@H](CO)C[C@H]1O [FH9581]
[4]; [9]
  EC50: > 200 µM

## Nc1ncnc2c1c(-c1ccccc1)cn2[C@@H]1O[C@H](CO)C[C@H]1O [FH8480]
[6]
  in vitro anti-T. vaginalis activity (EC50) described in words: low micromolar

## Nc1ncnc2c1c(-c1ccc(F)c(Cl)c1)cn2[C@@H]1O[C@H](CO)C[C@H]1O [FH10681]
[4]; [9]
  EC50: > 200 µM

## Nc1ncnc2c1c(-c1ccc(Cl)c(F)c1)cn2[C@@H]1O[C@H](CO)C[C@H]1O [FH10683]
[4]; [9]
  EC50: 151 ± 1 µM

## CC(C)c1ccc(-c2cn([C@@H]3O[C@H](CO)C[C@H]3O)c3ncnc(N)c23)cc1 [FH9574]
[4]; [9]
  EC50: 94 ± 9 µM

## Nc1ncnc2c1c(-c1cc(Cl)cc(Cl)c1)cn2[C@@H]1O[C@H](CO)[C@@H](O)[C@H]1O [FH8460]
[4]; [9]
  EC50: > 200 µM

## COc1ccc(-c2cn([C@@H]3O[C@H](CO)C[C@H]3O)c3ncnc(N)c23)cc1Cl [FH10645]
[4]; [9]
  EC50: > 200 µM

## Nc1ncnc2c1c(-c1ccccc1F)cn2[C@@H]1O[C@H](CO)[C@@H](O)[C@H]1O [FH7435]
[4]; [9]
  EC50: > 200 µM

## Cc1ccc(-c2cn([C@@H]3O[C@H](CO)C[C@H]3O)c3ncnc(N)c23)cc1 [FH8481]
[4]; [9]
  EC50: > 200 µM
[6]
  in vitro anti-T. vaginalis activity (EC50) described in words: low micromolar

## Cc1ccc(-c2cn([C@@H]3O[C@H](CO)[C@@H](O)[C@H]3O)c3ncnc(N)c23)cc1 [TH1011]
[4]; [9]
  EC50: > 200 µM
[6]
  in vitro anti-T. vaginalis activity (EC50) described in words: double-digit nanomolar

## Nc1ncnc2c1c(-c1ccc(C(F)(F)F)cc1)cn2[C@@H]1O[C@H](CO)[C@@H](O)[C@H]1O [FH11704]
[4]; [9]
  EC50: > 200 µM

## Nc1ncnc2c1c(-c1ccc(Cl)cc1)cn2[C@@H]1O[C@H](CO)C[C@H]1O [FH8512]
[3]
  ill effects on the animals: without any apparent ill effects
[4]; [9]
  EC50: > 200 µM

## COc1ccc(-c2cn([C@@H]3O[C@H](CO)[C@@H](O)[C@H]3O)c3ncnc(N)c23)cc1 [TH1013]
[4]; [9]
  EC50: > 200 µM

## Nc1ncnc2c1c(-c1ccc(C(F)(F)F)cc1)cn2[C@@H]1O[C@H](CO)C[C@H]1O [FH9576]
T. vaginalis [2]; 16 h continuous incubation
  cell morphology / nuclei (DAPI): cells still looked normal at 16 h
[4]; [9]
  EC50: 148 ± 22 µM

## Nc1nc(F)nc2nc[nH]c12 [Compound 2-F-adenine, 2-F-adenine]
T. vaginalis [7]
  antitrichomonal activity: ~100 nM

## 2’-F,2’-deoxyadenosine
T. vaginalis [7]
  antitrichomonal efficacy: substantial antitrichomonal efficacy

## Cc1ccc(-c2cn([C@@H]3O[C@H](CO)C[C@H]3O)c3ncnc(N)c23)cc1C [FH10653]
[4]; [9]
  EC50: 168 ± 19 µM

## Cc1cc(-c2cn([C@@H]3O[C@H](CO)C[C@H]3O)c3ncnc(N)c23)ccc1Cl [FH10648]
[4]; [9]
  EC50: 146 ± 13 µM

## Nc1ncnc2c1c(-c1ccc(Cl)c(Cl)c1)cn2[C@@H]1O[C@H](CO)[C@@H](O)[C@H]1O [FH3147, 7-deaza,7-(3,4-dichlorophenyl)adenosine]
[4]
  S.I. (Selectivity Index): >10,000
[4]; [10]
  EC50: > 200 µM
[6]
  in vitro anti-T. vaginalis activity (EC50) described in words: double-digit nanomolar
[6]; [11]
  EC50: 0.029 ± 0.003 µM

## Cc1ccc(-c2cn([C@@H]3O[C@H](CO)C[C@H]3O)c3ncnc(N)c23)cc1Cl [FH10644]
[4]; [9]
  EC50: 94 ± 9 µM

## Nc1ncnc2c1c(-c1ccc([N+](=O)[O-])cc1)cn2[C@@H]1O[C@H](CO)C[C@H]1O [FH9582]
[4]; [9]
  EC50: > 200 µM

## Nc1ncnc2c1c(-c1ccc(F)cc1)cn2[C@@H]1O[C@H](CO)C[C@H]1O [FH10680]
[4]; [9]
  EC50: > 200 µM
[6]
  in vitro anti-T. vaginalis activity (EC50) described in words: low micromolar

## Nc1ncnc2c1c(-c1ccc3ccccc3c1)cn2[C@@H]1O[C@H](CO)C[C@H]1O [FH9575]
[4]; [9]
  EC50: 44 ± 5 µM

## Nc1ncnc2c1c(-c1ccccc1)cn2[C@@H]1O[C@H](CO)[C@@H](O)[C@H]1O [TH1004, 7-deaza-7-phenyladenosine]
T. vaginalis [2]; 24 h continuous incubation
  cell morphology / nuclei (DAPI): the cell membrane appears to be disintegrating and multiple nuclei are present in some cells
[4]
  S.I. (Selectivity Index): >465
[4]; [10]
  EC50: > 200 µM
[6]; [11]
  EC50: 0.44 ± 0.059 µM

## Nc1ncnc2c1c(-c1ccc(F)c(F)c1)cn2[C@@H]1O[C@H](CO)C[C@H]1O [FH10682]
[4]; [9]
  EC50: > 200 µM

## 2-F, 2’-deoxyadenosine
T. vaginalis [7]
  antitrichomonal activity: ~100 nM

## Nc1ncnc2c1ncn2[C@@H]1O[C@H](CO)[C@@H](O)[C@@H]1F [2’-deoxy-2’-fluoroarabinoadenosine]
T. vaginalis [7]
  antitrichomonal efficacy: substantial antitrichomonal efficacy

## Nc1ncnc2c1ncn2[C@@H]1O[C@H](CO)[C@@H](O)[C@@H]1O [adenine arabinoside]
T. vaginalis [7]
  antitrichomonal efficacy: substantial antitrichomonal efficacy

## Nc1ncnc2c1c(-c1ccc(OC(F)(F)F)cc1)cn2[C@@H]1O[C@H](CO)C[C@H]1O [FH9577]
T. vaginalis [2]; 16 h continuous incubation
  cell morphology / nuclei (DAPI): looked healthy at 16 h
T. vaginalis [2]; 24 h continuous incubation
  cell morphology / nuclei (DAPI): clearly displayed multiple nuclei at 24 h

## CCc1ccc(-c2cn([C@@H]3O[C@H](CO)C[C@H]3O)c3ncnc(N)c23)cc1 [FH10647]
[4]; [9]
  EC50: 133 ± 2 µM

## Nc1ncnc2c1c(-c1cccc(Cl)c1)cn2[C@@H]1O[C@H](CO)C[C@H]1O [FH10641]
[4]; [9]
  EC50: > 200 µM

## Cc1ncc([N+](=O)[O-])n1CCO [metronidazole, reference compound]
[8]
  effect on T. vaginalis growth: managed a modest amount of growth before arrest and population decline
[6]; BD pouch bags incubation, n=16
  EC50: 0.26 ± 0.02 µM
[6]; confirmation experiments, n=9, unit inferred
  EC50: 0.53 ± 0.1 µM
[6]; in-pod incubation, n=16
  EC50: 0.28 ± 0.02 µM
[6]; introduction, hit criterion
  EC50: ~0.3 µM

## Nc1ncnc2c1c(-c1ccc(Cl)c(Cl)c1)cn2[C@@H]1O[C@H](CO)C[C@H]1O [FH8513]
[4]; [9]
  EC50: > 200 µM

## Cc1ccc(-c2cn([C@@H]3O[C@H](CO)[C@@H](O)[C@H]3O)c3ncnc(N)c23)cc1C [FH13820]
[4]; [9]
  EC50: > 200 µM
